We go through 13 compounds from ChEMBL document CHEMBL2396655, “Design, synthesis, and biological evaluation of (E)-N-aryl-2-arylethenesulfonamide analogues as potent and orally bioavailable microtubule-targeted anticancer agents” (J Med Chem, 2013).

Each structure is given as a SMILES string. pIC50: −log10 of the molar value. Values after ≈ are worked out from the molar mass of the structure shown. Active and inactive are the calls of the source. No cut-off for these calls is given here. A value given as a limit tells only on which side of the number the result lay.

The species named for one series is Bos taurus. Briefly: Inhibition of bovine brain tubulin assessed as destabilization of microtubule polymerization at 10 uM over 40 mins by spectrophotometric analysis. The gist of the method:
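Purified bovine brain tubulin was incubated at 37 °C with 10 μM compound, DMSO or reference agents. Polymerization was followed as rising absorbance at 340 nm over 40 min. Data are representative of three independent experiments.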

A further series has as its system K562. The experiment in a line: Cytotoxicity against human K562 cells after 96 hrs by trypan blue exclusion assay. The class given is functional, cell-based. The note with it: for pIC50: K562, 96 h. The gist of the method:
(§1)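 Cells were grown in DMEM or RPMI with 10% FBS and plated at 2.5×10⁴ cells/well in 12-well dishes. Compounds were added 24 h later at various concentrations. After 96 h, viable cells were counted by trypan blue exclusion from duplicate wells. Results are the mean of two independent experiments.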

Series [1] is described as follows: Solubility of the compound in water. The format is physicochemical.
A further series has as its system DU-145. The experiment in a line: Cytotoxicity against human DU145 cells after 96 hrs by trypan blue exclusion assay. The format is functional, cell-based. The note with it: for pIC50: DU-145, 96 h. In short, it runs like this: as §1
The nature of series [2]: Cytotoxicity against human Caco2 cells after 1 hr by Alamar Blue assay. The class given is cell-based. Conditions: Caco-2 cells, read-out: LD50.
Series [3] has as its target T1, Tubulin (Sus scrofa) (UniProt P02554+P02550). Briefly: Competitive binding affinity to pig brain tubulin paclitaxel binding site at 0.1 to 100 uM after 1 hr by mass spectrophotometric analysis in presence of paclitaxel and GTP. In short, it runs like this:
(§2)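 Porcine brain tubulin (1.0 mg/mL) in PIPES 80 mM, MgCl₂ 2 mM, EGTA 0.5 mM, pH 6.9, at 37 °C. […] Competitor was 0.1–100 μM for 1 h. Unbound ligand in the 30 kDa ultrafiltrate was measured by MS. Runs were in triplicate; IC50 came from a Hill fit.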

In series [4] the target is T1, Tubulin (Sus scrofa). The experiment in a line: Competitive binding affinity to pig brain tubulin vinblastine binding site at 0.1 to 100 uM after 1 hr by mass spectrophotometric analysis in presence of vinblastine. In short, it runs like this:
as §2

For the compound `COC(=O)Nc1nc2cc(C(=O)c3cccs3)ccc2[nH]1`, in the series listed under Bos taurus, the inhibition entry is “Active”.

A word on the pIC50: it is −log10 of the IC50, conventionally taken in molar units. High values mean a low IC50, low ones a high IC50. One may read the solubility as the dissolved amount per volume that the medium holds. Read a low solubility as a poorly soluble substance. On to `COc1cc(OC)c(/C=C/S(=O)(=O)Nc2ccc(OC)c(NC(C(=O)O)c3ccc(F)cc3)c2)c(OC)c1` (configuration not stated), for which, in the series with K562, the Activity result was “Dose-dependent effect” and the pIC50 was 7.70. In series [1], the concentration in solution (solubility) came to 10000 µg/mL (≈ 18.3 mM). In the series with DU-145, the Activity entry is “Dose-dependent effect” and the pIC50 was 7.12.

Consider `COc1cc(OC)c(/C=C/S(=O)(=O)Nc2ccc(OC)c(NC(C(=O)O)c3ccc(Cl)cc3)c2)c(OC)c1` (configuration not stated), for which, in the series on K562, the Activity entry was “Dose-dependent effect” and the pIC50 was 7.82. The same compound gave a solubility in series [1] of 10000 µg/mL (≈ 17.8 mM). Moreover, in the series on DU-145, the Activity entry was “Dose-dependent effect” and the pIC50 was 7.12.

On to `COc1cc(OC)c(/C=C/S(=O)(=O)Nc2ccc(OC)c(NC(C(=O)O)c3ccccc3)c2)c(OC)c1` (configuration not stated), for which the Activity entry with K562 and with DU-145 was “Dose-dependent effect” each time. In addition, the pIC50 was 6.52 in the series with K562 and 7.12 in the series with DU-145. The same compound returned a solubility in series [1] of 10000 µg/mL (≈ 18.9 mM).

For the compound `COc1cc(OC)c(/C=C/S(=O)(=O)Nc2ccc(OC)c(NCC(=O)O)c2)c(OC)c1`, in the series with K562, the Activity entry was “Dose-dependent effect” and the pIC50 is 7.70. This compound gave a solubility in series [1] of 10000 µg/mL (≈ 22.1 mM). Also, in the series with DU-145, the Activity entry is “Dose-dependent effect” and the pIC50 is 6.40. Besides, the inhibition entry in the series listed under Bos taurus was “Active”.

`COc1cc(OC)c(/C=C/S(=O)(=O)Nc2ccc(OC)c(NC(C(=O)O)c3ccc(Br)cc3)c2)c(OC)c1` (configuration not stated): in the series with K562, the Activity entry was “Dose-dependent effect” and the pIC50 is 7.12. In addition, the solubility in series [1] is 10000 µg/mL (≈ 16.5 mM). For the same compound, in the series on DU-145, the Activity result was “Dose-dependent effect” and the pIC50 is 6.60.

Consider `COc1cc(OC)c(/C=C/S(=O)(=O)Nc2ccc(OC)c(NC(C)C(=O)O)c2)c(OC)c1` (configuration not stated), for which, in the series on K562, the Activity entry was “Dose-dependent effect” and the pIC50 is 8.10. In addition, in series [1], the solubility is 10000 µg/mL (≈ 21.4 mM). In the series with DU-145, the Activity result was “Dose-dependent effect” and the pIC50 is 7.40.

As for `O=c1cc[nH]c(=S)[nH]1` [THIOURACIL], in series [2], the CC50 at 1 h is more than 1000 µM.

On to `CC(=O)O[C@@]12CO[C@@H]1C[C@H](O)[C@@]1(C)C(=O)[C@H](O)C3=C(C)[C@@H](OC(=O)[C@H](O)[C@@H](NC(=O)OC(C)(C)C)c4ccccc4)C[C@@](O)([C@@H](OC(=O)c4ccccc4)[C@H]21)C3(C)C`, for which the result at Tubulin (Sus scrofa) [3] was Active.

As to `CC[C@]1(O)C[C@H]2CN(CCc3c([nH]c4ccccc34)[C@@](C(=O)OC)(c3cc4c(cc3OC)N(C=O)[C@H]3[C@@](O)(C(=O)OC)[C@H](OC(C)=O)[C@]5(CC)C=CCN6CC[C@]43[C@@H]65)C2)C1`, the result on Tubulin (Sus scrofa) [4] was Active.

In the case of `COc1cc(OC)c(/C=C/S(=O)(=O)Nc2ccc(OC)c(OC(=O)C(C)(C)C3=C(C)C(=O)C=C(C)C3=O)c2)c(OC)c1`, the Activity result in the series with K562 and with DU-145 was “Dose-dependent effect” each time. In addition, the negative logarithm of the IC50 (pIC50) with K562 was 8.10; in the series with DU-145, 8.05.

With `COc1ccc(NS(=O)(=O)/C=C/c2c(F)c(F)c(F)c(F)c2F)cc1F`, the Activity entry in the series on K562 and with DU-145 was “Dose-dependent effect” in each case. For the same compound, the pIC50 in the series with K562 and with DU-145 was 5.00 throughout.

With `COc1ccc(/C=C/S(=O)(=O)Nc2ccc(F)cc2)cc1`, in the series on K562, the Activity entry is “Dose-dependent effect” and the pIC50 is 5.00. In the series on DU-145, the Activity result is “Dose-dependent effect” and the negative logarithm of the IC50 (pIC50) is 5.00.
